Reference: ChEMBL document CHEMBL1143384, “Discovery of novel inhibitors of Trypanosoma cruzi trans-sialidase from in silico screening” (Bioorg Med Chem Lett, 2009)
Calls of active or inactive are those of the source. The rule behind the calls is not given here.

Legend:
[1] = molecular target: T1, Trans-sialidase (Trypanosoma cruzi) (UniProt Q26966); experiment: Inhibition of Trypanosoma cruzi trans-Sialidase at 1 mM by MuNANA assay
T1 sequence (whole entry): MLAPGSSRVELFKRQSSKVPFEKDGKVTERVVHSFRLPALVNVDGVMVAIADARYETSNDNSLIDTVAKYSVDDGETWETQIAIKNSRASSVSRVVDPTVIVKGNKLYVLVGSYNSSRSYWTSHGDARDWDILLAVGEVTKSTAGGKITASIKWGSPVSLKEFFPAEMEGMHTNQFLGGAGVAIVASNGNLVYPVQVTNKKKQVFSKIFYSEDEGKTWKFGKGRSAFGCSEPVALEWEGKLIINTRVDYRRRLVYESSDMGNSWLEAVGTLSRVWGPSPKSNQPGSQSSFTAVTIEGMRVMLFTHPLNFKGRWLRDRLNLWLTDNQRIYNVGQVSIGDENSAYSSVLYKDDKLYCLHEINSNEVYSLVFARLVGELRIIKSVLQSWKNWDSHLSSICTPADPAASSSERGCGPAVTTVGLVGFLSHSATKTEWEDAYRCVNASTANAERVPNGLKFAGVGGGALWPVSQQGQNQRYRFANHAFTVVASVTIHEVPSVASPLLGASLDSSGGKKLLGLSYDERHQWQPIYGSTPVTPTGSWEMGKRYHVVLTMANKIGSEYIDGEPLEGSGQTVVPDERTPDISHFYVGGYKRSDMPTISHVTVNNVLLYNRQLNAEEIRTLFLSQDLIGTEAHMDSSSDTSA
Procedure, shortened: (§1)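 Recombinant TcTS in a continuous fluorimetric assay in 96-well format, with 4-methylumbelliferyl sialoside (MuNANA) as substrate, following sialic acid hydrolysis. Compounds were first screened at 1 mM, or at the highest concentration their solubility allowed, in triplicate. IC50 was then determined in the same assay for compounds inhibiting more than 50%.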

[2] = molecular target: T1, Trans-sialidase (Trypanosoma cruzi); experiment: Inhibition of Trypanosoma cruzi trans-Sialidase at 0.05 mM by MuNANA assay; procedure, shortened: as §1
[3] = molecular target: T2, Trans-sialidase (Trypanosoma cruzi, UniProt Q26966); experiment: Inhibition of Trypanosoma cruzi trans-Sialidase by MuNANA assay; procedure, shortened: as §1
T2 sequence (Q26966 whole entry): T1 sequence (whole entry)

[4] = molecular target: T1, Trans-sialidase (Trypanosoma cruzi); experiment: Inhibition of Trypanosoma cruzi trans-Sialidase at 0.025 mM by MuNANA assay; procedure, shortened: as §1
[5] = molecular target: T2, Trans-sialidase; experiment: Inhibition of Trypanosoma cruzi trans-Sialidase; procedure, shortened: as §1
[6] = molecular target: T1, Trans-sialidase (Trypanosoma cruzi); experiment: Inhibition of Trypanosoma cruzi trans-Sialidase at 0.5 mM by MuNANA assay; procedure, shortened: as §1
[7] = molecular target: T1, Trans-sialidase (Trypanosoma cruzi); experiment: Inhibition of Trypanosoma cruzi trans-Sialidase at 0.125 mM by MuNANA assay; procedure, shortened: as §1
[8] = molecular target: T1, Trans-sialidase (Trypanosoma cruzi); experiment: Inhibition of Trypanosoma cruzi trans-Sialidase at 1 mM by TIA assay
Procedure, shortened: (§2)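 Trans-sialidase inhibition assay (TIA), which measures sialic acid transfer from sialyllactose as donor to 14C-radiolabelled lactose as acceptor.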

[9] = molecular target: T2, Trans-sialidase; experiment: Inhibition of Trypanosoma cruzi trans-Sialidase by TIA assay; procedure, shortened: as §2
[10] = molecular target: T1, Trans-sialidase (Trypanosoma cruzi); experiment: Inhibition of Trypanosoma cruzi trans-Sialidase at 0.1 mM by MuNANA assay; procedure, shortened: as §1
[11] = molecular target: T1, Trans-sialidase (Trypanosoma cruzi); experiment: Inhibition of Trypanosoma cruzi trans-Sialidase at 0.01 mM by MuNANA assay; procedure, shortened: as §1

Row | Structure (SMILES) | inhibition [1] | IC50 [3] | other results
1 | Cc1c(NS(=O)(=O)c2cccc(C(=O)NCc3ccncc3)c2)c(=O)n(-c2ccccc2)n1C | 23% |  | 
2 | COc1ccc(Nc2nc3ccccc3nc2NS(=O)(=O)c2ccc(NC(C)=O)cc2)c(OC)c1 |  |  | inhibition [2]: 32%
3 | CC(=O)c1sc(C(C)(C)C)cc1NC(=O)c1ccccc1C(=O)O | 84% | 270 µM | 
4 | CCCOC(=O)c1c(NC(=O)C2CCCCC2C(=O)O)sc(C)c1C (stereo unspecified) | 87% | 210 µM | 
5 | CC(=O)Nc1ccc(S(=O)(=O)Nc2nc3n(n2)C(c2ccc(Cl)cc2)C=C(c2ccccc2)N3)cc1 (stereo unspecified) |  |  | Activity [4]: inactive
6 | Cc1ncc(COP(=O)(O)O)c(C=O)c1O [PYRIDOXAL PHOSPHATE ANHYDROUS] |  |  | Ki [5]: 7.3 mM
7 | COc1cccc(/C=C(\CC(=O)O)c2nc3ccccc3s2)c1 | 91% | 310 µM | 
8 | COc1cccc(CNC(=O)Cc2c(C(=O)O)[nH]c3ccc(Cl)cc23)c1 |  |  | inhibition [6]: 57%
9 | COc1ccc(/C=C(\CC(=O)O)c2nc3ccccc3s2)cc1OC |  | 180 µM | inhibition [6]: 84%
10 | O=C(O)CC(C(=O)Nc1cc(C(F)(F)F)cc(C(F)(F)F)c1)C1=CCCCC1 (stereo unspecified) | 32% |  | 
11 | COCCNC(=O)c1ccc(NS(=O)(=O)c2cc(Cl)sc2Cl)cc1 | 50% |  | 
12 | CC(=O)Nc1ccc(C(=O)O)cc1CO |  |  | IC50 [5]: 540 µM
13 | CC(=O)Nc1ccc(C(=O)O)nc1N |  |  | IC50 [5]: 440 µM
14 | CC(=O)Nc1ccc(S(=O)(=O)Nc2nc(-c3ccccc3)c(-c3ccccc3)o2)cc1 |  |  | inhibition [7]: 22%
15 | O=C(O)C/C(=C\c1cccc(C(F)(F)F)c1)c1nc2ccccc2s1 | 92% | 150 µM | 
16 | CC(=O)c1sccc1NC(=O)c1ccccc1C(=O)O | 79% | 290 µM | inhibition [8]: 32%
17 | CCOc1ccccc1/C=C(\CC(=O)O)c1nc2ccccc2s1 | 90% | 160 µM | IC50 [9]: 420 µM
18 | CC(=O)N[C@H]1[C@H]([C@H](O)[C@H](O)CO)OC(C(=O)O)=C[C@@H]1O [NEU5AC2EN] |  |  | Ki [5]: 12.3 mM

Row | Structure (SMILES) | inhibition [1] | IC50 [3] | other results
19 | O=C(O)C/C(=C\c1cccc(O)c1)c1nc2ccccc2s1 |  |  | inhibition [10]: 30%; IC50 [9]: 520 µM
20 | CC(=O)N[C@H]1C(O)CC(P(=O)(O)CCO[C@H]2[C@@H](O)[C@@H](CO)OC(O)[C@@H]2O)=C[C@@H]1O (single isomer, unassigned) |  |  | IC50 [5]: 1500 µM
21 | COC(=O)c1ccc(Oc2ccc(C(F)(F)F)cc2NC(=O)c2ccccc2C(=O)O)s1 | 21% |  | 
22 | COc1ccc(CC(=O)Nc2ccc(S(=O)(=O)Nc3nc(C)cc(C)n3)cc2)cc1 |  |  | inhibition [6]: 42%
23 | O=C(O)C1CC=C(Cl)CC1C(=O)NCC1OCCc2ccccc21 (stereo unspecified) | 26% |  | 
24 | Cc1ccc(S(=O)(=O)Nc2nnc(SCC(=O)Nc3ccc4c(c3)OCO4)s2)cc1 | 82% | 280 µM | 
25 | CCn1nc(NS(=O)(=O)c2ccc(C)cc2)c2cc3cc(C)ccc3nc21 |  |  | Activity [11]: inactive
26 | OC[C@H]1O[C@@H](O[C@@H]2[C@@H](CO)O[C@](O)(CO)[C@H]2O)[C@H](O)[C@@H](O)[C@H]1O [LACTULOSE] |  |  | IC50 [5]: 570 µM
27 | COc1ccc(NC(=O)CC2(CC(=O)O)CCCCC2)cc1OC |  |  | Activity [1]: inactive
28 | CCOP(=O)(O)C1=C[C@H](O)[C@@H](NC(C)=O)[C@H](OCCO)C1 |  |  | IC50 [5]: 5000 µM
29 | CC1(C)SC2c3ccccc3C(=O)N2C1C(=O)NC(Cc1c[nH]c2ccccc12)C(=O)O (stereo unspecified) | 23% |  | 
30 | O=C(O)c1ccccc1C(=O)NCCCc1c(C(=O)O)[nH]c2cc3c(cc12)OCCO3 | 36% |  | 
31 | O=c1[nH]c(O)c(C(c2ccc3c(c2)CN2CCOCC2O3)c2c(O)[nH]c(=O)[nH]c2=O)c(=O)[nH]1 (stereo unspecified) |  |  | inhibition [6]: 28%
32 | O=C(O)C/C(=C\c1cccc(F)c1)c1nc2ccccc2s1 | 94% | 120 µM | 
33 | COc1cc(C2C(C(=O)c3ccc4c(c3)OCCO4)=C(O)C(=O)N2CCCN(C)C)cc(OC)c1OC (stereo unspecified) |  |  | inhibition [6]: 41%
34 | COc1ccc(C(CC(=O)O)NC(=O)COc2cc(C)ccc2C)cc1OC (stereo unspecified) | 30% |  | 
35 | CC(C)Oc1ccccc1/C=C(\CC(=O)O)c1nc2ccccc2s1 | 92% | 150 µM | IC50 [9]: 290 µM
36 | Cc1ccc(C)c(/C=C(\CC(=O)O)c2nc3ccccc3s2)c1 | 91% | 120 µM | 
